According to ChEMBL document CHEMBL1811872, “Tryptophan 2,3-dioxygenase (TDO) inhibitors. 3-(2-(pyridyl)ethenyl)indoles as potential anticancer immunomodulators” (J Med Chem, 2011):
pIC50, pKi: −log10 of the molar value. In brackets after ≈: the same amount, converted by molar mass.

How the values were obtained:
[1] = Cytotoxicity against mouse P815B cells […] by MTT assay; type: functional; settings: read-out: LD50 (the source's name)
[2] = target: Tryptophan 2,3-dioxygenase (Mus musculus, UniProt P48776); experiment: Inhibition of mouse TDO expressed in mouse P815B cells assessed as inhibition of tryptophan catabolism by measuring kynurenine production after 8 hrs by HPLC analysis; type: cell-based
Tryptophan 2,3-dioxygenase (Mus musculus, UniProt P48776), sequence (P48776 whole entry): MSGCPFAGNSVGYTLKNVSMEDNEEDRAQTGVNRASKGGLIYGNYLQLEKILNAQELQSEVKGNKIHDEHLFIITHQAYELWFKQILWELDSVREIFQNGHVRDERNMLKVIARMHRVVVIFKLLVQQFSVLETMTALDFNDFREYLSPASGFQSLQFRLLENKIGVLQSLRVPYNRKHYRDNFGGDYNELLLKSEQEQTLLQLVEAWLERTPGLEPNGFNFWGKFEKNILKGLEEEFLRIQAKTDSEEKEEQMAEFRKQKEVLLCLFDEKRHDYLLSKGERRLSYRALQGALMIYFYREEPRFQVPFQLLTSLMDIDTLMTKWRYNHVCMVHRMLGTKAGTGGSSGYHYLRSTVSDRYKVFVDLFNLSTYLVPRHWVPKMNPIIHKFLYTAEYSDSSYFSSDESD

[3] = target: T1, MAO-A (amine oxidase [flavin-containing] A) (Homo sapiens, UniProt P21397); experiment: Inhibition of MAO-A at 10 uM relative to control
T1 sequence (P21397 whole entry): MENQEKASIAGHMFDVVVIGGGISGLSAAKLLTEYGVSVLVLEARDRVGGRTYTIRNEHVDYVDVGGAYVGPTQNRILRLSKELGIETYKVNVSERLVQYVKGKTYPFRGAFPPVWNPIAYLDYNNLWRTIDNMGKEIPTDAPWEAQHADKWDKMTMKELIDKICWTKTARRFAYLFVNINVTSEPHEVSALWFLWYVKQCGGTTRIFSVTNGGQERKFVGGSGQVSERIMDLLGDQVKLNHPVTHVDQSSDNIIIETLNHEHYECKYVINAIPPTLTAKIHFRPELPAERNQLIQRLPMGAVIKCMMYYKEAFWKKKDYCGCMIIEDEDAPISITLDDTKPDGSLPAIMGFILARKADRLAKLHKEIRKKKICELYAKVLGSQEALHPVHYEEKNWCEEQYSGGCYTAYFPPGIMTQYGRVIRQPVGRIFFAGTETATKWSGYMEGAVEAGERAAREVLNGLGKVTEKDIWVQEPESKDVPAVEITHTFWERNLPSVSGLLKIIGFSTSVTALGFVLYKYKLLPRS

Mus musculus = experiment: Toxicity in mouse P815B cells expressing TDO xenografted immunized mouse at 160 mg/kg/day, po administered with water; type: organism-based; set-up: route oral; settings: in vivo
[4] = Solubility of the compound in phosphate buffered saline at pH 7.4; type: physicochemical
How it was run: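 Solubility was measured experimentally in phosphate buffer (PBS), pH 7.4, at room temperature.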

[5] = Chemical stability of the compound in phosphate buffered saline assessed as compound remaining at pH 7.4 after 1.5 hrs; type: physicochemical; settings: read-out: Stability
How it was run: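 Compound was incubated in phosphate-buffered saline, pH 7.4, for 1.5 h; read-out was the percentage of compound recovered.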

[6] = Plasma concentration in DBA/2 mouse at 160 mg/kg/day, po administered for 7 days with water; type: ADME, organism-based; set-up: route oral
How it was run: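 DBA/2 mice received the compound dissolved in drinking water (1 mg/mL) ad libitum. Mean water intake was 4.0 mL/mouse/day, giving about 160 mg/kg/day. Plasma levels of compound, L-Trp and kynurenine were measured at days 0, 1, 2 and 7.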

[7] = target: T2, MAO-B (amine oxidase [flavin-containing] B) (Homo sapiens, UniProt P27338); experiment: Inhibition of MAO-B at 10 uM relative to control
T2 sequence (P27338 whole entry): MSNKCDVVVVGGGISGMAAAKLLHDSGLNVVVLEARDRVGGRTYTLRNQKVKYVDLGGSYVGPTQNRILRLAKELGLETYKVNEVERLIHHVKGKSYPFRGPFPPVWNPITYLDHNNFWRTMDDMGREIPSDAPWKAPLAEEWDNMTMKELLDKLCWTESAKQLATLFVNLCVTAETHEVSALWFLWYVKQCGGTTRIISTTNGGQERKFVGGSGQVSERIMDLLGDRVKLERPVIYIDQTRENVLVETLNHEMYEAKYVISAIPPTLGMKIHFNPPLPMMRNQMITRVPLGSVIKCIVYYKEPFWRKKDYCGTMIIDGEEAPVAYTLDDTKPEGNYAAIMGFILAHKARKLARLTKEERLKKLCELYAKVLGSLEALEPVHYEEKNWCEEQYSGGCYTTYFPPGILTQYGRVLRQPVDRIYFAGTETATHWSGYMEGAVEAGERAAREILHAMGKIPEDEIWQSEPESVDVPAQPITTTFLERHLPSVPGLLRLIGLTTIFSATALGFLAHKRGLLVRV

[8] = target: Tryptophan 2,3-dioxygenase (Homo sapiens, UniProt P48775); experiment: Competitive inhibition of human recombinant TDO expressed in Escherichia coli BL21 using L-tryptophan as substrate by measuring conversion of N-formylkynurenine into kynurenine after 30 mins by Michaelis-Menten steady state analysis
Tryptophan 2,3-dioxygenase (Homo sapiens, UniProt P48775), sequence (P48775 whole entry): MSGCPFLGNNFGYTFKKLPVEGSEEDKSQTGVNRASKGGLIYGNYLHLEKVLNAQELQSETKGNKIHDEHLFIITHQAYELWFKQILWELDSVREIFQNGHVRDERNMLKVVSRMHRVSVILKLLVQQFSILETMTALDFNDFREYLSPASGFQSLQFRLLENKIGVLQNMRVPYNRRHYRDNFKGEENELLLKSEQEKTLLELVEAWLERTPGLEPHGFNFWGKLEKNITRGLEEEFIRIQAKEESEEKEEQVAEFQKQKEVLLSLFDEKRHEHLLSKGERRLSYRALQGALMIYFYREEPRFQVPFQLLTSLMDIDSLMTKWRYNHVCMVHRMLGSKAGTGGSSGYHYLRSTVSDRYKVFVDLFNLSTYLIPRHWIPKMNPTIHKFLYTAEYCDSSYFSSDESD

[9] = target: 5-hydroxytryptamine receptor 2B (Homo sapiens, UniProt P41595); experiment: Displacement of [125I](+/-)-DOI from human 5HT2B receptor
5-hydroxytryptamine receptor 2B, sequence (P41595 whole entry): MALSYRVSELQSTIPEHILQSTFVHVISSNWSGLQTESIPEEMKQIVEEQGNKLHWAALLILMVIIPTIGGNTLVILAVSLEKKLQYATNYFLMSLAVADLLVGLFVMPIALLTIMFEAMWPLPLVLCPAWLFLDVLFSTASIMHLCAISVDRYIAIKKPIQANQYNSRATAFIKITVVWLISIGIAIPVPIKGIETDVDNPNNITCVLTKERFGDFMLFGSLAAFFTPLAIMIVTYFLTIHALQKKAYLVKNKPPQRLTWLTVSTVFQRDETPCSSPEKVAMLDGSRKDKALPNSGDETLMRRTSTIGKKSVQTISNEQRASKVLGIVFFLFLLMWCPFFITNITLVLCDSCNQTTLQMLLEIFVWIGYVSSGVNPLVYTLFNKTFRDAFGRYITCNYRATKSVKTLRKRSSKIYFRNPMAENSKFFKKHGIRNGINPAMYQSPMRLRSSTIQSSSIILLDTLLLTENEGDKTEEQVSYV

[10] = Displacement of [3H]prazosin from adrenergic alpha1 receptor
[11] = Displacement of [3H]RX821002 from adrenergic alpha2 receptor

Structure (SMILES)	CC50 [1] [nM]	pIC50 [2]	solubility [4] [µM]	remaining at 1.5 h [5] [%]	concentration at 168 h [6] [nM]	also measured
Fc1ccc2c(/C=C/c3nnn[nH]3)c[nH]c2c1	> 400000	5.70	> 300	93.3	60000	inhibition at 10 µM [3]: < 10%; Activity (Mus musculus): Non-toxic; inhibition at 10 µM [7]: < 10%
O=C(O)/C=C/c1c[nH]c2cc(F)ccc12	> 400000	5.52	> 300	92.9	1400	pKi [8]: 4.49
Fc1ccc2c(/C=C/c3cccnc3)c[nH]c2c1	> 80000	6.00	92 (≈ 21.9 µg/mL)	67.6	100	
COc1cc(CC(C)N)c(OC)cc1I (racemic)						pKi [9]: 8.70
COc1cc2nc(N3CCN(C(=O)c4ccco4)CC3)nc(N)c2cc1OC [PRAZOSIN]						pKi [10]: 10.15
COC(=O)[C@@H]1[C@H]2C[C@H]3c4[nH]c5ccccc5c4CCN3C[C@@H]2CC[C@@H]1O [YOHIMBINE]						pKi [11]: 7.48
